In ChEMBL document CHEMBL1153014, “Synthesis and antimicrobial properties of polymerizable quaternary ammoniums” (Eur J Med Chem, 2009):

Tests used:
[1] = tested on: Aspergillus niger; assay: Microbiostatic activity against Aspergillus niger ATCC 6275 after 72 hrs by turbidimetric method; assay type: functional; conditions: ATCC 6275, 72 h
Summary of the method: (§1)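 Turbidimetric broth microdilution: automated serial dilutions of agent in sterile deionised water, then inoculation. Spores come from 5–7 day SDA cultures at 25 °C, harvested in M9G (pH 5.0) and gauze-filtered to remove mycelium. Inoculum is set to 5·10^6–5·10^7 spores/mL by counting cell. Incubation is 72 h at 25 °C. MIC is the first concentration with no turbidity.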

[2] = tested on: Candida albicans; assay: Microbicidal activity against Candida albicans ATCC 10231 after 7 days by microtiter plate method; assay type: functional; conditions: ATCC 10231, 168 h
Summary of the method: (§2)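 Fungal MIC microplates are kept 7 days. 100 µL from each of the three concentrations above the MIC is subcultured onto agent-free TSA or SDA plates. MLC is the lowest concentration giving no growth.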

[3] = Critical micelle concentration by conductimetry; assay type: physicochemical
[4] = tested on: Aspergillus niger; assay: Microbicidal activity against Aspergillus niger ATCC 6275 after 7 days by microtiter plate method; assay type: functional; conditions: ATCC 6275, 168 h; summary of the method: as §2
[5] = tested on: Pseudomonas aeruginosa; assay: Microbiostatic activity against Pseudomonas aeruginosa ATCC 9027 after 24 hrs by turbidimetric method; assay type: functional; conditions: ATCC 9027, 24 h
Summary of the method: (§3)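 Exponential-phase bacteria are grown overnight on TSA, then overnight at 30 °C in M9G (pH 7.0). Suspension is adjusted to OD660 0.05 (about 5·10^6–5·10^7 cfu/mL), verified by plate count. Automated serial dilutions of agent in deionised water are inoculated and incubated 24 h at 30 °C. MIC is the first concentration without turbidity.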

[6] = tested on: Pseudomonas aeruginosa; assay: Microbicidal activity against Pseudomonas aeruginosa ATCC 9027 after 5 days by microtiter plate method; assay type: functional; conditions: ATCC 9027, 120 h
Summary of the method: (§4)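 Bacterial MIC microtiter plates are held 5 days. For each of the three concentrations above the MIC, 100 µL is plated on TSA or SDA plates. MLC is the first concentration showing no growth after subculture.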

[7] = tested on: Candida albicans; assay: Microbiostatic activity against Candida albicans ATCC 10231 after 72 hrs by turbidimetric method; assay type: functional; conditions: ATCC 10231, 72 h; summary of the method: as §1
[8] = tested on: Staphylococcus aureus; assay: Microbiostatic activity against Staphylococcus aureus ATCC 6538 after 24 hrs by turbidimetric method; assay type: functional; conditions: ATCC 6538, 24 h; summary of the method: as §3
[9] = tested on: Staphylococcus aureus; assay: Microbicidal activity against Staphylococcus aureus ATCC 6538 after 5 days by microtiter plate method; assay type: functional; conditions: ATCC 6538, 120 h; summary of the method: as §4

Compound	MIC [1]	MLC [2]	CMC [3]	MLC [4]	MIC [5]	MLC [6]	MIC [7]	MIC [8]	MLC [9]
C=CC(=O)OCC[N+](C)(C)CCCCCCCCCC.[Br-]	175 µM	359 µM	1.16 ×10⁻² mol/L	280 µM	356 µM	416 µM	278 µM	356 µM	359 µM
C=CC(=O)OCCCCCCCCCCC[N+](C)(C)CCCCCCCCCCCC.[Br-]	14.8 µM	15.4 µM	9.66 ×10⁻⁴ mol/L	14.8 µM	58.4 µM	64.7 µM	14.8 µM	34.7 µM	34.7 µM
C=CC(=O)OCCCCCCCCCCC[N+](C)(C)CCCCCCCCCC.[Br-]	19 µM	30.4 µM	2.79 mM	19.3 µM	79.9 µM	188 µM	19 µM	64.8 µM	72.6 µM
C=CC(=O)OCCCCCCCCCCC[N+](C)(C)CCCCCCCCCCCCCC.[Br-]	24.9 µM	16.8 µM	4.68 ×10⁻⁴ mol/L	24.9 µM	44.8 µM	103 µM	16.8 µM	104 µM	164 µM
C=CC(=O)OCC[N+](C)(C)Cc1ccccc1.[Br-]	507 µM	> 2000 µM	4.6 ×10⁻² mol/L	600 µM	> 2000 µM	> 2000 µM	> 2000 µM	> 2000 µM	> 2000 µM
C=CC(=O)OCC[N+](C)(C)CCCCCCCCCCCC.[Br-]	63.8 µM	63.8 µM	6.45 mM	63.8 µM	71.1 µM	71.1 µM	63.8 µM	71.1 µM	71.1 µM
C=CC(=O)OCCCCCCCCCCC[N+](C)(C)CCCCCCCCCCCCCCCC.[Br-]	31.4 µM	40.4 µM	1.66 ×10⁻⁴ mol/L	40.4 µM	132 µM	317 µM	27.1 µM	209 µM	274 µM
C=CC(=O)OCC[N+](C)(C)CCCCCCCCCCCCCC.[Br-]	178 µM	18.4 µM	2.99 mM	232 µM	112 µM	114 µM	18.1 µM	178 µM	232 µM
C=CC(=O)OCCCCCCCCCCC[N+](C)(C)Cc1ccccc1.[Br-]	154 µM	447 µM	3.34 ×10⁻² mol/L	238 µM	154 µM	447 µM	154 µM	244 µM	306 µM
C=CC(=O)OCC[N+](C)(C)CCCCCCCCCCCCCCCC.[Br-]	237 µM	24.7 µM	1.95 mM	283 µM	237 µM	283 µM	24 µM	275 µM	283 µM
